High-throughput results: PubChem, several laboratories
IEC-6 cytotox: IEC-6 cytotoxicity, counter-screen for KLF5 inhibitors; luminescence viability; inhibition, % at 5 µM; 0.78% of 290,000 active; AID 1825;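 note: 0% = plate median of test compound wells and 100% = cytotoxic reference compound wells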
APP transl inh: APP translation inhibition; inhibition, % at 2 µM; SH-SY5Y APP 5'UTR-luciferase reporter, luminescence; 0.82% of 190,000 active;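 active = inhibition above a set limit, derived from the sample mean plus 3 SD, cut at about 45% in these data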
MT stabilize HCS: microtubule stabilizers in HeLa cells | HeLa tubulin immunostaining HCS, 24 h; share of cells brighter than vehicle mean+2SD | % tubulin-high responders, % at 10 µM | 0.83% of 200,000 active | AID 2205;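 active = plate Z-score above 3 for both tubulin-high and condensed-nucleus cell shares, with cell loss under 80%, at 10 µM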;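 note: anti alpha tubulin signal scored within the nucleus-defined area of each cell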
b-catenin transl: alters nuclear translocation of beta-catenin in HeLa cells; nuclear translocation activity, % at 5 µM; immunofluorescence imaging; 0.3% of 190,000 active;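 active = nuclear translocation activity above 50% at 5 µM, with a well cell count of 50 or more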;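 note: per-cell ratio of nuclear to cytoplasmic median beta-catenin stain intensity; plate controls were DMSO negative control for no effect and GSK-3 inhibitor IX positive control for full effect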
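Technique: fluorescence imaging of beta-catenin antibody stain plus DAPI / Material: human HeLa cell line / Incubation: compound treatment 24 h, 37°C, 5% CO2 / Read-out basis: % activation of per-cell nuclear versus cytoplasmic median beta-catenin signal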
BaF3 parental: reduces parental Ba/F3 cell viability, JAK2V617F counter-screen | 1.1% of 220,000 active | AID 1486 | inhibition, % at 5.6 µM | CellTiter-Glo ATP luminescence;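 active = inhibition above a per-campaign cutoff, the mean inhibition of all tested compounds plus 3 SD, cut at about 27% in these data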;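 note: 0% = DMSO wells and 100% = JAK Inhibitor I control wells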
Ba/F3 V617F tox: lowers viability of Ba/F3 cells expressing EpoR and JAK2V617F. ATP luminescence. 1.1% of 220,000 active. inhibition, % at 5.6 µM;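 active = inhibition above the campaign mean plus 3 SD over all tested compounds, cut at about 24% in these data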;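 note: cytokine-independent growth of Ba/F3 cells driven by EpoR plus mutant JAK2; 0% = DMSO-treated cells and 100% = JAK inhibitor I control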
BaF3 parental 2: counter-screen for JAK2V617F inhibitors: parental Ba/F3 viability inhibitors. shares compounds with Ba/F3 V617F tox. CellTiter-Glo luminescence; cells kept alive by added IL-3. inhibition, % at 5.6 µM. 31% of 580 active. AID 1520;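 active = cell growth inhibition above the hit limit set in the earlier mutant JAK2 cell screen, cut at about 27% in these data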;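 note: plate controls were DMSO-treated cells for no effect and JAK Inhibitor I control wells for full effect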
JAK2V617F confrm: Ba/F3 EpoR-JAK2V617F viability loss, confirmation; shares compounds with Ba/F3 V617F tox; CellTiter-Glo luminescence; inhibition, % at 5.6 µM; 66% of 580 active; AID 1521;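 active = mean inhibition above the hit cutoff derived in the earlier primary screen, cut at about 25% in these data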;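 note: 0% = DMSO-treated cells and 100% = JAK inhibitor I control wells; higher means lower luminescence from reduced cell ATP and viability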
IEC-6 tox confirm: IEC-6 cytotoxicity, confirmation assay. shares compounds with IEC-6 cytotox. IEC-6 rat intestinal epithelial viability, luminescence. inhibition, % at 5 µM. 63% of 1,900 active;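 note: 0% = vehicle and 100% = reference cytotoxic drug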
An asterisk follows results filed as active. Compounds with a hit are over-represented: about 2.2% of the library has one in this group of screens. Cut-off read from the data, not from the text of the source, unless noted: active = inhibition above about 22%; inactive = the rest.

Results for Cc1nn2c(NCc3ccccn3)c3c(nc2c1-c1ccccc1)CCC3 ?
IEC-6 cytotox: 94.9*; b-catenin transl: 0.6; BaF3 parental: 10.7; Ba/F3 V617F tox: 48.3*; BaF3 parental 2: 9.9; JAK2V617F confrm: 58.9*; IEC-6 tox confirm: 15.3

How did C=CCNC(=O)COc1cc(C)cc(C)c1C do in these assays?
IEC-6 cytotox: 1.8; APP transl inh: -9.8; MT stabilize HCS: 5.2; b-catenin transl: -1.3; BaF3 parental: 3.5; Ba/F3 V617F tox: -1.2

Results for CCC(=O)N1CCN(c2ccc(NC(=O)c3ccc([N+](=O)[O-])o3)cc2)CC1 ?
IEC-6 cytotox: 97.0*; APP transl inh: 48.5*; MT stabilize HCS: 5.5; b-catenin transl: 7.8; BaF3 parental: -14.4; Ba/F3 V617F tox: 33.7*; BaF3 parental 2: 45.5*; JAK2V617F confrm: 94.8*; IEC-6 tox confirm: 51.4*

How did Cc1cccc(NC(=O)C2CC(O)CN2C(=O)Oc2ccccc2)c1 (centres undefined) do in these assays?
IEC-6 cytotox: 3.3

Results for COc1cc(C(=O)N/C(=C\c2cn(S(=O)(=O)N(C)C)c3ccccc23)C(=O)N2CCCC2)cc(OC)c1OC ?
IEC-6 cytotox: 2.7

How did COc1cc(C)c(C(C)C)cc1S(=O)(=O)n1cnc(C)c1 do in these assays?
IEC-6 cytotox: 36.4*; APP transl inh: -11.8; MT stabilize HCS: 14.2*; b-catenin transl: 93.1*; BaF3 parental: 16.3; Ba/F3 V617F tox: 63.0*; BaF3 parental 2: 61.4*; JAK2V617F confrm: 92.4*; IEC-6 tox confirm: 51.4*

Results for Cc1nnc(SCC(=O)Nc2ccc([N+](=O)[O-])cc2)n1CC1CCCO1 (centres undefined) ?
IEC-6 cytotox: -2.5

Results for COc1ccc(C(=O)c2oc3ccccc3c2NC(C)=O)cc1 ?
IEC-6 cytotox: 3.3; APP transl inh: 1.5; MT stabilize HCS: 1.9; b-catenin transl: 2.1; BaF3 parental: -0.3; Ba/F3 V617F tox: -0.2

Results for Cc1ccc(-c2nc(SCC(=O)N(C)c3c(N)n(Cc4ccccc4)c(=O)[nH]c3=O)n[nH]2)cc1 ?
IEC-6 cytotox: -0.6

How did Cc1noc(C)c1CSc1nc2ccccc2c(=O)n1-c1ccccc1 do in these assays?
IEC-6 cytotox: 29.9*; APP transl inh: 24.5; MT stabilize HCS: 42.4*; b-catenin transl: 28.8; BaF3 parental: 26.2; Ba/F3 V617F tox: 29.3*; BaF3 parental 2: 33.4*; JAK2V617F confrm: 53.6*; IEC-6 tox confirm: 38.0*

What do the screens show for `COc1cccc(N(C(=O)CCl)C(C(=O)NCCc2ccccc2)c2cccs2)c1` (centres undefined)?
IEC-6 cytotox: 86.6*; APP transl inh: 4.3; MT stabilize HCS: 5.2; b-catenin transl: 1.8; BaF3 parental: 3.7; Ba/F3 V617F tox: 99.2*; BaF3 parental 2: 21.3; JAK2V617F confrm: 99.1*; IEC-6 tox confirm: 40.6*

Results for CN(C)S(=O)(=O)c1ccc(-c2csc(N/N=C/c3ccco3)n2)cc1 ?
IEC-6 cytotox: 11.3; b-catenin transl: -0.9; BaF3 parental: -0.4; Ba/F3 V617F tox: -0.1

How did CCc1ccc(/C=N/NC(=O)c2cc(C3CC3)nc3ccccc23)s1 do in these assays?
IEC-6 cytotox: 34.2*; APP transl inh: 44.0; MT stabilize HCS: 41.4*; BaF3 parental: 21.9; Ba/F3 V617F tox: 42.4*; BaF3 parental 2: 62.9*; JAK2V617F confrm: 94.8*; IEC-6 tox confirm: 54.4*

What do the screens show for `COc1ccc(-c2[nH]ncc2CN2CCC(O)(c3ccc(Cl)cc3)CC2)cc1`?
IEC-6 cytotox: 34.3*; b-catenin transl: -5.2; BaF3 parental: 10.6; Ba/F3 V617F tox: 41.5*; BaF3 parental 2: 34.2*; JAK2V617F confrm: 40.7*; IEC-6 tox confirm: 23.4*

Results for O=S(=O)(c1cccs1)N1CCN(c2ccc(O)cc2)CC1 ?
IEC-6 cytotox: 24.3*; b-catenin transl: -3.6; BaF3 parental: -1.9; Ba/F3 V617F tox: 65.5*; BaF3 parental 2: 6.4; JAK2V617F confrm: 60.1*; IEC-6 tox confirm: 5.8

What do the screens show for `CCc1nnc(N/N=C/c2ccccc2Cl)n1N`?
IEC-6 cytotox: 100.3*; APP transl inh: 6.0; MT stabilize HCS: 1.6; b-catenin transl: -1.5; BaF3 parental: 23.7; Ba/F3 V617F tox: 25.0*; BaF3 parental 2: -3.5; JAK2V617F confrm: -2.2; IEC-6 tox confirm: -6.1

Results for OC1(c2ccc(Cl)cc2)CCN(Cc2cn[nH]c2-c2ccc(F)cc2)CC1 ?
IEC-6 cytotox: 43.1*; b-catenin transl: -2.2; BaF3 parental: 2.7; Ba/F3 V617F tox: 45.2*; BaF3 parental 2: 18.3; JAK2V617F confrm: 34.5*; IEC-6 tox confirm: 26.0*

What do the screens show for `O=C(N/N=C/c1ccccc1Cl)c1[nH]c2ccc(Br)cc2c1-c1ccccc1`?
IEC-6 cytotox: 56.2*; APP transl inh: 95.9*; MT stabilize HCS: 7.1; b-catenin transl: 94.1*; BaF3 parental: 21.3; Ba/F3 V617F tox: 47.3*; BaF3 parental 2: 87.5*; JAK2V617F confrm: 99.6*; IEC-6 tox confirm: 69.7*

How did Cc1cccc(CSC(=N)N)c1 do in these assays?
IEC-6 cytotox: -1.4; APP transl inh: -1.6; MT stabilize HCS: 2.9; b-catenin transl: -2.3; BaF3 parental: -1.2; Ba/F3 V617F tox: -4.2

Results for NS(=O)(=O)c1ccc(CCNCc2ccccc2OCc2ccc(Cl)cc2)cc1 ?
IEC-6 cytotox: -1.4

Results for COc1ccc(NC(=O)/C(Cl)=C(/Cl)S(=O)(=O)Cc2ccc(C)cc2)cn1 ?
IEC-6 cytotox: 22.6*; APP transl inh: 86.0*; MT stabilize HCS: 0.8; BaF3 parental: 4.9; Ba/F3 V617F tox: 33.3*; BaF3 parental 2: 88.5*; JAK2V617F confrm: 98.5*; IEC-6 tox confirm: 43.2*

How did CCOC(=O)c1[nH]c2ccc(OC)cc2c1NC(=S)N1CCN(C(=O)OCC)CC1 do in these assays?
IEC-6 cytotox: -0.1; APP transl inh: -13.0; MT stabilize HCS: 3.3; b-catenin transl: -0.4; BaF3 parental: 6.1; Ba/F3 V617F tox: 2.4

Results for COc1ccc(N(C(=O)CCl)C(C(=O)NCCc2ccccc2)c2cccs2)cc1Cl (centres undefined) ?
IEC-6 cytotox: 78.5*; APP transl inh: -2.0; MT stabilize HCS: 31.9; b-catenin transl: -2.0; BaF3 parental: -1.9; Ba/F3 V617F tox: 101.1*; BaF3 parental 2: 25.2; JAK2V617F confrm: 99.3*; IEC-6 tox confirm: 42.1*

Results for O=C(NCCCN1CCOCC1)C(=O)N/N=C/c1ccccc1O ?
IEC-6 cytotox: -10.2; b-catenin transl: 2.0; BaF3 parental: -2.5; Ba/F3 V617F tox: -2.9

Results for O=C1CCC/C(=N\NC(=O)c2ccc(COc3ccccc3-c3ccccc3)cc2)C1 ?
IEC-6 cytotox: -0.2; APP transl inh: -5.4; MT stabilize HCS: 3.6; b-catenin transl: 11.1; BaF3 parental: 2.0; Ba/F3 V617F tox: -4.4

How did COc1ccccc1CNC(=O)CNC(=O)c1sc2ccccc2c1Cl do in these assays?
IEC-6 cytotox: 6.7

How did Cc1ccccc1NC1=C/C(=N\S(=O)(=O)c2ccc(C(=O)O)cc2)c2ccccc2C1=O do in these assays?
IEC-6 cytotox: 16.0
